High-throughput results deposited in PubChem BioAssay by several laboratories.
In the library only some 4.8% were active in any assay of this set; here they are far more common.
GPR7 antagonist: human neuropeptides B/W receptor 1 antagonism. AID 1861. inhibition, % at 4.4 µM. 290,000 compounds, 1.1% hits. P48145. GPR7-expressing cells, fluorescence antagonist assay; in the data active means inhibition above about 16%, passing the limit was not always enough;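 further: cells stimulated with the agonist NPW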
Target sequence (P48145 whole entry, looked up): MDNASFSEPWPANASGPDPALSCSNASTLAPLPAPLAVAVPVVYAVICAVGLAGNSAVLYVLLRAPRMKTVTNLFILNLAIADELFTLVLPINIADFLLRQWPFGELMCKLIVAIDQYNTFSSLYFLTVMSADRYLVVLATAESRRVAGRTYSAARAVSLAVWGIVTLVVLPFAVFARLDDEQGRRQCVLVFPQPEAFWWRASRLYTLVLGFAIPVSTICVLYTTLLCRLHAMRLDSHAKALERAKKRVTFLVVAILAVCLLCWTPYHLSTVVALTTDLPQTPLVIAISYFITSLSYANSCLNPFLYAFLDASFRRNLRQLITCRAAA
HSF-1 act: increases HSF-1 driven luciferase reporter signal; NIH3T3-HGL HSF-1 luciferase reporter, MG132, 8 h; 100% = twice DMSO control signal; 300,000 compounds, 1.7% hits; activation, % at 9 µM;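 active means mean replicate activation of at least 50% with a set share of replicates each reaching 50%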
T cruzi inh: T. cruzi replication inhibition; inhibition, % (no concentration beside the values); T. cruzi beta-gal in NIH3T3, luminescence, 90 h; 300,000 compounds, 1.4% hits;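 active means mean inhibition across valid replicates above about 55%, limit read from the data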;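 further: signal also drops with host cell toxicity which is not excluded here; higher percent means less beta-gal luminescence so fewer parasites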
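Incubation – ≥90 h infection period, 3 h prior cell attachment · System – NIH/3T3 fibroblasts plus reporter T. cruzi · Doses – compound pinned at 50 nL/well, DMSO · Read-out basis – percent inhibition of parasite-derived β-gal signal · Signal – luminescent β-galactosidase signal after 60 min lysis · Also added – 5000 T. cruzi trypomastigotes/well · Medium – Low-serum DMEM with 2% FBS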
HSF1 inhib: HSF1 inhibition. NIH3T3-HGL HSE-luciferase, MG132-induced, luminescence 8 h; stronger effect = lower value. activity change, negative = inhibition, % at 7.5 µM (by protocol). 300,000 compounds, 0.77% hits;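 active means more than half of replicate wells show activity change below -50%, luminescence cut by over half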;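 further: luciferase reports HSF-1 transcriptional activity via heat shock element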
697 NFkB inh: lowers PMA/ionomycin-induced NF-kB signal in 697 B cells. 697 B-cell NF-kB luciferase reporter, 16 h. AID 435022. 330,000 compounds, 0.33% hits. inhibition, % at 4 µM; in the data active means inhibition above about 35%
Jurkat NFkB inh: inhibitors of the PMA/ionomycin-induced NF-kB reporter in Jurkat cells; AID 435003; PMA/ionomycin-induced NF-kB luciferase reporter, luminescence; 330,000 compounds, 0.53% hits; inhibition, % at 4 µM; in the data active means inhibition above about 50%
Hits are given with their value; n = inactive; u = inconclusive; x = no result given.

SMILES	GPR7 antagonist	HSF-1 act	T cruzi inh	HSF1 inhib	697 NFkB inh	Jurkat NFkB inh
CCCCSC1=C(C#N)C(c2ccccc2C)CC(=O)N1 (stereo not given)	n	n	n	-59	n	n
Cc1nnc(SC(C)C(=O)N(C)C2CCCCC2)n1N (stereo not given)	x	x	x	x	n	n
O=C(CCl)N1c2ccccc2CCc2ccccc21	n	n	71	n	n	n
CC(=O)N(c1ccccc1)c1nnc(-c2cnc(C)cn2)s1	n	54.5	n	n	n	n
COc1ccc(OCc2cc(C(=O)NCC3CCCCO3)no2)c(Cl)c1 (stereo not given)	n	n	n	n	n	n
CCc1nccn1C(=O)c1cnn2c(C(F)F)cc(-c3ccc(C)cc3)nc12	n	n	n	n	n	n
COc1ccc(-c2nnc(NC(=O)c3ccc(S(=O)(=O)N4CCc5ccccc5C4)cc3)o2)cc1	n	n	73.5	n	n	n
CN(CC(=O)Nc1ccc(N2CCOCC2)cc1)Cc1c(O)ccc2ccccc12	n	198	n	n	n	n
N=C1c2ccccc2CN1NC(=O)COc1ccc(Cl)cc1	n	n	n	n	n	n
COc1ccc(CC(=O)NC2CCS(=O)(=O)C2)cc1 (stereo not given)	x	n	n	n	n	n
CCCCn1c(SCC(=O)Nc2cc(C)on2)nc2cc(S(N)(=O)=O)ccc21	x	x	x	x	n	n
COc1cccc(CNC(=O)CCC2CCCN(C(=O)CCC(F)(F)F)C2)c1 (stereo not given)	n	n	n	n	n	n
COc1ccc(S(=O)(=O)NCc2nc3nc(C)cc(C)n3n2)cc1OC	n	n	n	n	n	n
Cc1nnsc1C(=O)N1CCCC(Nc2ccc(C(C)C)cc2)C1 (stereo not given)	n	n	n	n	n	n
COc1ccc(C(NC(=O)c2c(F)c(F)c(F)c(F)c2F)c2ccccc2)cc1 (stereo not given)	31.5	53.1	n	n	n	n
CCc1nc2ccc(C(=O)N3CCN(c4ccc(Cl)cc4)CC3)cc2nc1CC	n	n	n	n	n	n
CCc1ccc(C(=O)C[n+]2cccc3cc(OC)ccc32)cc1	n	n	n	n	n	n
CC(=O)Nc1ccc2nc(NC(=O)c3ccc([N+](=O)[O-])s3)sc2c1	n	n	56	n	n	n
COc1ccccc1NC(=O)CN1CCC(c2nc3ccc(C)cc3[nH]2)CC1	n	n	n	n	n	n
CCN(CC)CCN(C(=O)/C=C/c1cccs1)c1nc2ccc(C)cc2s1	n	n	n	n	n	n
CC(C)C[C@H](NC(=O)N1CCCCCC1)C(=O)O	n	n	n	-51	n	n
C=CCN1C(=O)c2ccc(C(=O)N3CCN(S(=O)(=O)c4cccc(F)c4)CC3)cc2C1=O	x	n	n	n	n	n
O=C1OCC(c2ccc(Cl)s2)=C1c1ccccc1[N+](=O)[O-]	n	n	n	n	n	n
COc1cc(C2C(C#N)=C(N)N(N(C)C)C3=C2C(=O)CC(C)(C)C3)ccc1O (stereo not given)	n	n	n	-76	n	n
O=C(Nc1ccc(N2CCN(C(=O)c3cccs3)CC2)cc1)c1ccc(Br)o1	x	x	x	x	n	n
SMILES	GPR7 antagonist	HSF-1 act	T cruzi inh	HSF1 inhib	697 NFkB inh	Jurkat NFkB inh
O=C1C2=C(NC(=S)NC2c2ccc(Cl)cc2)NC(c2ccc(Cl)cc2)N1c1ccc(Cl)cc1 (stereo not given)	n	u	57	n	n	n
COc1ccc(OC)c(-c2csc(NC(=O)Cn3[nH]c(=O)c4ccccc4c3=O)n2)c1	17	n	n	n	n	n
COc1ccc(C(=O)OCc2csc(C)n2)c(O)c1	n	64.8	n	n	n	n
CCOc1cc(CNc2ccc(N3CCCCC3)cc2)cc(Br)c1OCC(=O)NC(C)(C)C	n	n	58	n	n	n
O=C(NC1=NCCS1)c1ccc(Cl)c(S(=O)(=O)N2CCCC2)c1	n	n	n	n	n	n
COC(=O)c1cn(NC(=O)C2CCC(C)CC2)c(=O)c2ccccc12 (stereo not given)	n	81	n	n	n	n
CCOc1ccccc1CN1CCCC(CNC(=O)Cc2ccc(OC)cc2)C1 (stereo not given)	n	n	58.8	n	n	n
COc1ccc(NC2=C(Cl)C(=O)N(CCc3ccccc3)C2=O)cc1	n	59.0	n	n	n	n
CN1/C(=C\P(=O)(N(C)C)N(C)C)C(C)(C)c2ccccc21	n	n	62.2	n	n	n
CCS(=O)(=O)N1CCN(c2ccc(C(=O)NC3C4CC5CC(C4)CC3C5)cc2[N+](=O)[O-])CC1 (stereo not given)	n	n	68.2	n	n	n
CCOc1cc(CNc2ccc(N(C)C)cc2)cc(Br)c1OCC(=O)NC(C)(C)C	n	n	n	n	n	n
COC(=O)[C@@H]1C[C@]2(OC(=O)c3ccccc3)C=CC(=O)C[C@@H]2N1C(=O)OCc1ccccc1	n	73	n	n	n	n
O=C(c1ccco1)N1CCN(c2ccc(Cl)cc2)CC1	n	70	n	n	n	n
Cc1noc(C(=O)Nc2ccc(F)cc2F)c1Cl	n	n	n	n	n	n
CC(=N\NC(=O)c1ccc([N+](=O)[O-])cc1)/C(=N/O)C(=O)Nc1ccccc1	n	n	n	n	n	n
CN(CCc1ccccn1)C(=O)CC1C(=O)NCCN1Cc1cccc(F)c1 (stereo not given)	n	n	n	n	n	n
CCOC(=O)Cn1c(=N)n(CCOc2ccc3ccccc3c2)c2ccccc21	20.8	n	n	n	n	n
C=CCOc1nc2c(c(=O)n(C)c(=O)n2C)n1C	n	n	n	n	n	n
O=[N+]([O-])c1nn(-c2ccc3c(c2)OCCO3)n(O)c1=NC1CCN(Cc2ccccc2)CC1	n	n	62.1	n	n	n
Cc1cc(C(F)F)nn1CC(=O)NC1C(=O)N2C(C(=O)O)=C(CSc3nnnn3C)CSC12 (stereo not given)	n	n	n	n	n	n
NC(=S)N/N=C/c1ccc(-c2ccc(SC(F)F)cc2)o1	n	n	72	n	n	n
CCC(C)c1ccc(C(C)NC(=S)NCc2ccc(F)cc2)cc1 (stereo not given)	n	n	n	n	n	n
CCOC(=O)c1c(C)[nH]c(C(=O)OCC(=O)Nc2sc(C(=O)N(C)C)c(C)c2C(=O)OCC)c1C	x	n	68.7	n	n	n
COc1ccc(-c2csc3nc(-c4ccccc4)oc(=O)c23)cc1OC	n	n	n	n	n	n
O=C(Cn1cnc2c(nnn2-c2cccc(Cl)c2)c1=O)NCc1ccccc1	n	n	n	n	n	n
O=S(=O)(c1ccccc1)N1CCN(Cc2c(O)ccc3ccccc23)CC1	x	x	x	x	n	n
CC(C)n1cnc2c(Nc3ccc(F)c(Cl)c3)nc(NCCO)nc21	n	n	n	n	n	n
